Starred links: 1 amine or outer side, 2 acyl side, 3 side chain; linkers in the order of their positions; H or OH if unused. Non-standard residues stand in square brackets, D forms with d. Residues, ends and D or L forms follow the SMILES beside them. *: point of attachment. 2Nal = N[C@@H](Cc1ccc2ccccc2c1)C(=O)O; Cyclopropanecarbonyl = O=C(C1CC1)*; NHPhenethyl = c1ccc(CCN*)cc1; Isovaleryl = CC(C)CC(=O)*; Isobutyryl = CC(C)C(=O)*; CO = O=C([*:1])[*:2]; NHBn = c1ccc(CN*)cc1; Propionyl = CCC(=O)*; Butyryl = CCCC(=O)*; NHPh = c1ccc(N*)cc1; Moc = COC(=O)*; For = O=C*

For orientation: Kd means the concentration at which binding is half-saturated. The term IC50 denotes the point on the concentration scale where inhibition reaches its midpoint. Broadly, the Ki is the equilibrium dissociation constant of an inhibitor or competing ligand from its target.

T1 sequence (Q96GG9 whole entry, the tested form may be a part): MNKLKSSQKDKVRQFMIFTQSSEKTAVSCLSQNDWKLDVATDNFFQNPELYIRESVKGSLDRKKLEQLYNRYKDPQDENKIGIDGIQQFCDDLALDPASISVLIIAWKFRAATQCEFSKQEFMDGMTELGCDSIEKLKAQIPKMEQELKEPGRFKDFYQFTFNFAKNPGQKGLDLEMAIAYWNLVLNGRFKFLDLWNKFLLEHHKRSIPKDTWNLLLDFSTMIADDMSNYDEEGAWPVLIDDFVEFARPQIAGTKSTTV

The target of one test is T1, DCN1-like protein 1 (Homo sapiens, UniProt Q96GG9). Description: Binding affinity to biotin labeled recombinant N-terminal His6-tagged human DCN1 (58 to 259 residues) expressed in Escherichia coli Rosetta2 cells by biolayer interferometry analysis. The gist of the method:
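Recombinant human DCN1 (58–259) was biotinylated at a 1:1 molar ratio in PBS for 2 h at 4 °C, dialyzed, then loaded on super streptavidin sensors from a 10 μg/mL solution. Blocked streptavidin sensors served as reference.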
(In BLI a coated tip is dipped into the sample, and binding shifts an interference pattern.)
As to `CCC(=O)N[C@@H](Cc1nc2ccccc2s1)C(=O)N[C@H](C(=O)N[C@@H](CCCCN)C(=O)NC(c1ccccc1)c1ccccc1)C1CCCC1`, the Kd is 31.8 nM.
As to `CCC(=O)N[C@@H](Cc1nc2ccc(Cl)cc2s1)C(=O)N[C@H](C(=O)N[C@@H](CCCCN)C(=O)NC(c1ccccc1)c1ccccc1)C1CCCC1`, the Kd is 8.1 nM.
For the molecule `CCC(=O)N[C@@H](Cc1ccc2ccccc2c1)C(=O)N[C@H](C(=O)N[C@@H](CCCCN)C(=O)NC(c1ccccc1)c1ccccc1)C1CCCC1`, the Kd came out at 56.4 nM.
Same read-out and setting: to `CCC(=O)N[C@@H](Cc1nc2ccc(Cl)cc2s1)C(=O)N[C@H](C(=O)N[C@@H](CCCCN(C)C)C(=O)N[C@@H]1CCOc2ccccc21)C1CCCC1` belongs 5.7 nM.
Turning to `CCC(=O)N[C@@H](Cc1nc2ccc(Cl)cc2s1)C(=O)N[C@H](C(=O)N[C@@H](CCCCN)C(=O)N[C@@H]1CCCc2ccccc21)C1CCCC1`, the Kd turned out to be 8.3 nM.
In the case of `CCC(=O)N[C@@H](Cc1nc2ccc(F)cc2s1)C(=O)N[C@H](C(=O)N[C@@H](CCCCN)C(=O)NC(c1ccccc1)c1ccccc1)C1CCCC1`, the Kd came out at 37 nM.
The same measure, in the same setting: then `CCC(=O)N[C@@H](Cc1nc2ccc(Cl)cc2s1)C(=O)N[C@H](C(=O)N[C@@H](CCCCN)C(=O)N[C@@H]1CCOc2ccccc21)C1CCCC1`, with 4.1 nM.

The target of a further test is T1, DCN1-like protein 1. Description: Displacement of (S)-N1-((19S,22S)-26-Amino-19-carbamoyl-1-(3',6'-dihydroxy-3-oxo-3H-spiro[isobenzofuran-1,9'-xanthen]-5-yl)-1,13,21-trioxo-5,8,11-trioxa-2,14,20-triazahexacosan-22-yl)-2-((2S,5S,8S,11S,14S,17S,20S,23S,26S)-2-(3-amino-3-oxopropyl)-5,20-bis(4-aminobutyl)-14-benzyl-23-((S)-sec-butyl)-11-(hydroxymethyl)-8,17-diisobutyl-26-(naphthalen-2-ylmethyl)-4,7,10,13,16,19,22,25,28-nonaoxo-3,6,9,12,15,18,21,24,27-nonaazanonacosanamido)pentanediamide from recombinant N-terminal His6-tagged human DCN1 (58 to 259 residues) expressed in Escherichia coli Rosetta2 cells after 30 mins by fluorescence polarization assay.
`CCC(=O)N[C@@H](Cc1ccc2ccccc2c1)C(=O)N[C@H](C(=O)N[C@@H](CCCCN)C(=O)NC(c1ccccc1)c1ccccc1)C1CCCCC1`: the IC50 came to 0.613 µM and the Ki stood at 97.3 nM.
`CC[C@H](C)[C@H](NC(=O)[C@H](Cc1ccc2ccccc2c1)NC(=O)C(C)C)C(=O)N[C@@H](CCCCN)C(=O)N[C@@H](CC(C)C)C(N)=O` (Isobutyryl-[2Nal]IKL-NH2): the IC50 stood at 16.5 µM and the Ki amounted to 3500 nM.
Consider `CCC(=O)N[C@@H](Cc1ccc2ccccc2c1)C(=O)N[C@H](C(=O)N[C@@H](CCCCN)C(=O)NC(c1ccccc1)c1ccccc1)[C@@H](C)CC`, for which the Ki is 97 nM.
Consider `CCC(=O)N[C@@H](Cc1ccc2ccccc2c1)C(=O)N[C@H](C(=O)N[C@@H](CCCCN)C(=O)N[C@H]1CCc2ccccc21)[C@@H](C)CC`, for which the Ki turned out to be 380 nM.
As to `CCC(=O)N[C@@H](Cc1ccc2ccccc2c1)C(=O)N[C@@H](CC1CCCCC1)C(=O)N[C@@H](CCCCN)C(=O)NC(c1ccccc1)c1ccccc1`, the IC50 turned out to be 0.368 µM and the Ki was determined as 44.3 nM.
For the molecule `CCC(=O)N[C@@H](Cc1ccc2ccccc2c1)C(=O)N[C@H](C(=O)N[C@@H](CCCCN)C(=O)N[C@@H]1CCc2ccccc21)[C@@H](C)CC`, the Ki worked out at 160 nM.
Take `CCC(=O)N[C@@H](Cc1ccc2ccccc2c1)C(=O)N[C@H](C(=O)N[C@@H](CCCCN)C(=O)NCCc1ccccc1)[C@@H](C)CC` (Propionyl-[2Nal]-Ile-Lys-NHPhenethyl): the IC50 worked out at 10.8 µM and the Ki worked out at 2500 nM.
For the molecule `CCC(=O)N[C@@H](Cc1ccc2ccccc2c1)C(=O)N[C@H](C(=O)N[C@@H](CCCCN)C(=O)N[C@@H]1CCCc2ccccc21)[C@@H](C)CC`, the IC50 amounted to 0.55 µM and the Ki was 84 nM.
On the same counts, the results for `CCC(=O)N[C@@H](Cc1ccc2ccccc2c1)C(=O)N[C@H](C(=O)N[C@@H](CCCCN)C(=O)Nc1ccccc1)[C@@H](C)CC` (Propionyl-[2Nal]-Ile-Lys-NHPh) are 34.9 µM and 7500 nM.
For the molecule `CCC(=O)N[C@@H](Cc1ccc2ccccc2c1)C(=O)N[C@@H](CC(C)(C)C)C(=O)N[C@@H](CCCCN)C(=O)NC(c1ccccc1)c1ccccc1`, the Ki is 42.9 nM.
As for `CC[C@H](C)[C@H](NC(=O)[C@H](Cc1ccc2ccccc2c1)NC(=O)C1CC1)C(=O)N[C@@H](CCCCN)C(=O)N[C@@H](CC(C)C)C(N)=O` (Cyclopropanecarbonyl-[2Nal]IKL-NH2), the IC50 stood at 25.1 µM and the Ki amounted to 5400 nM.
As for `CCC(=O)N[C@@H](Cc1nc2cc(F)ccc2s1)C(=O)N[C@H](C(=O)N[C@@H](CCCCN)C(=O)NC(c1ccccc1)c1ccccc1)C1CCCC1`, the Ki stood at 224 nM.
As for `CCC(=O)N[C@@H](Cc1nc2ccccc2s1)C(=O)N[C@H](C(=O)N[C@@H](CCCCN)C(=O)NC(c1ccccc1)c1ccccc1)C1CCCC1`, the Ki was determined as 50.7 nM.
As for `CCC(=O)N[C@@H](Cc1nc2ccc(Cl)cc2s1)C(=O)N[C@H](C(=O)N[C@@H](CCCCN)C(=O)NC(c1ccccc1)c1ccccc1)C1CCCC1`, the IC50 was determined as 0.132 µM and the Ki was less than 50 nM.
For `CC[C@H](C)[C@H](NC(=O)[C@H](Cc1ccc2ccccc2c1)NC(C)=O)C(=O)N[C@@H](CCCCN)C(=O)N[C@@H](CC(C)C)C(N)=O` (Ac-[2Nal]IKL-NH2), the IC50 amounted to 16.8 µM and the Ki was found to be 3600 nM.
For `CCC(=O)N[C@@H](Cc1ccc2ccccc2c1)C(=O)N[C@H](C(=O)N[C@@H](CCCCN)C(=O)NC(c1ccccc1)c1ccccc1)C1CCCC1`, the IC50 is 0.33 µM and the Ki came out at 36.3 nM.
Take `CCC(=O)N[C@@H](Cc1ccc2ccccc2c1)C(=O)N[C@H](C(=O)N[C@@H](CCCCN)C(=O)NCc1ccccc1)[C@@H](C)CC` (Propionyl-[2Nal]-Ile-Lys-NHBn): the Ki is 810 nM.
As for `CCC(=O)N[C@@H](Cc1ccc2ccccc2c1)C(=O)N[C@H](C(=O)N[C@@H](CCCCN)C(=O)N[C@H]1CCCc2ccccc21)[C@@H](C)CC`, the Ki amounted to 140 nM.
Regarding `CC[C@H](C)[C@H](NC(=O)[C@H](CCSC)NC(C)=O)C(=O)N[C@@H](CCCCN)C(=O)N[C@@H](CC(C)C)C(N)=O` (Ac-MIKL-NH2), the IC50 turned out to be 599 µM and the inhibitory constant (Ki) amounted to 130000 nM.
Regarding `CC[C@H](C)[C@H](NC(=O)[C@H](Cc1ccc2ccccc2c1)NC(=O)NC)C(=O)N[C@@H](CCCCN)C(=O)N[C@@H](CC(C)C)C(N)=O` ({NHMe-CO}-[2Nal]IKL-NH2), the IC50 came to 18.5 µM and the inhibitory constant (Ki) is 4000 nM.
Consider `CCC(=O)N[C@@H](Cc1ccc2ccccc2c1)C(=O)N[C@@H](Cc1cccs1)C(=O)N[C@@H](CCCCN)C(=O)NC(c1ccccc1)c1ccccc1`, for which the Ki amounted to 174 nM.
For the molecule `CCC(=O)N[C@@H](Cc1nc2c(F)cccc2s1)C(=O)N[C@H](C(=O)N[C@@H](CCCCN)C(=O)NC(c1ccccc1)c1ccccc1)C1CCCC1`, the IC50 amounted to 4.92 µM and the Ki is 1030 nM.
Take `CCCC(=O)N[C@@H](Cc1ccc2ccccc2c1)C(=O)N[C@H](C(=O)N[C@@H](CCCCN)C(=O)N[C@@H](CC(C)C)C(N)=O)[C@@H](C)CC` (Butyryl-[2Nal]IKL-NH2): the IC50 stood at 37 µM and the Ki came out at 8000 nM.
With `CC[C@H](C)[C@H](NC(=O)[C@H](Cc1ccc2ccccc2c1)NC(=O)CC(C)C)C(=O)N[C@@H](CCCCN)C(=O)N[C@@H](CC(C)C)C(N)=O` (Isovaleryl-[2Nal]IKL-NH2), the IC50 is more than 20 µM.
Take `CC[C@H](C)[C@H](NC(=O)[C@@H](N)Cc1ccc2ccccc2c1)C(=O)N[C@@H](CCCCN)C(=O)N[C@@H](CC(C)C)C(N)=O` (H-[2Nal]IKL-NH2): the IC50 is more than 100 µM.
In the case of `CCC(=O)N[C@@H](Cc1nc2ccc(F)cc2s1)C(=O)N[C@H](C(=O)N[C@@H](CCCCN)C(=O)NC(c1ccccc1)c1ccccc1)C1CCCC1`, the Ki was 54.4 nM.
For the molecule `CCC(=O)N[C@@H](Cc1ccc2ccccc2c1)C(=O)N[C@@H](CC(F)(F)F)C(=O)N[C@@H](CCCCN)C(=O)NC(c1ccccc1)c1ccccc1`, the IC50 came out at 3.27 µM and the Ki turned out to be 672 nM.
As for `CCC(=O)N[C@@H](Cc1nc2cc(Cl)ccc2s1)C(=O)N[C@H](C(=O)N[C@@H](CCCCN)C(=O)NC(c1ccccc1)c1ccccc1)C1CCCC1`, the Ki turned out to be 88.6 nM.
On to `CC[C@H](C)[C@H](NC(=O)[C@H](Cc1ccc2ccccc2c1)NC(=O)OC)C(=O)N[C@@H](CCCCN)C(=O)N[C@@H](CC(C)C)C(N)=O` (Moc-[2Nal]IKL-NH2), for which the IC50 was more than 50 µM.
`CCC(=O)N[C@@H](Cc1ccc2ccccc2c1)C(=O)N[C@H](C(=O)N[C@@H](CCCCN)C(=O)N[C@@H](CC(C)C)C(N)=O)[C@@H](C)CC` (Propionyl-[2Nal]IKL-NH2): the IC50 is 5.2 µM and the Ki came to 1100 nM.
In the case of `CC[C@H](C)[C@H](NC(=O)[C@H](Cc1ccc2ccccc2c1)NC=O)C(=O)N[C@@H](CCCCN)C(=O)N[C@@H](CC(C)C)C(N)=O` (For-[2Nal]IKL-NH2), the 50% inhibitory concentration (IC50) worked out at 128 µM and the Ki was 27500 nM.

Values taken from ChEMBL document CHEMBL4118105, “High-Affinity Peptidomimetic Inhibitors of the DCN1-UBC12 Protein-Protein Interaction” (J Med Chem, 2018).
